Measurements taken from ChEMBL document CHEMBL4028881, “Synthesis, Pharmacology, and Molecular Docking Studies on 6-Desoxo-N-methylmorphinans as Potent μ-Opioid Receptor Agonists” (J Med Chem, 2017).

Columns and labels:
[1] = target: Mu-type opioid receptor (Homo sapiens) (UniProt P35372); experiment: Agonist activity at recombinant human MOR expressed in CHO cell membranes after 60 mins by [35S]GTPgammaS binding assay; type: functional
How it was run: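 [35S]GTPγS binding stimulated by ligand in membranes from CHO cells stably expressing human MOR. Values are mean ± SEM of at least three independent experiments.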

Mus musculus = experiment: Potency index, ratio of moprhine ED50 for antinociceptive activity in sc dosed […] mouse to compound ED50 for antinociceptive activity in sc dosed CD1 mouse; type: functional
[2] = target: Mu-type opioid receptor (Homo sapiens) (UniProt P35372); experiment: Displacement of [3H]-DAMGO from recombinant human MOR expressed in CHO cell membranes after 60 mins by liquid scintillation counting
How it was run: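 Competition binding on membranes from CHO cells stably transfected with recombinant human MOR. Affinity is reported as Ki. Values are mean ± SEM of at least three independent experiments.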

Homo sapiens = species on record: Homo sapiens; experiment: Selectivity ratio of Ki for recombinant human DOR expressed in CHO cell membranes to Ki for recombinant human MOR expressed in CHO cell membranes; type: cell-based

Mu-type opioid receptor (Homo sapiens), sequence (P35372 whole entry): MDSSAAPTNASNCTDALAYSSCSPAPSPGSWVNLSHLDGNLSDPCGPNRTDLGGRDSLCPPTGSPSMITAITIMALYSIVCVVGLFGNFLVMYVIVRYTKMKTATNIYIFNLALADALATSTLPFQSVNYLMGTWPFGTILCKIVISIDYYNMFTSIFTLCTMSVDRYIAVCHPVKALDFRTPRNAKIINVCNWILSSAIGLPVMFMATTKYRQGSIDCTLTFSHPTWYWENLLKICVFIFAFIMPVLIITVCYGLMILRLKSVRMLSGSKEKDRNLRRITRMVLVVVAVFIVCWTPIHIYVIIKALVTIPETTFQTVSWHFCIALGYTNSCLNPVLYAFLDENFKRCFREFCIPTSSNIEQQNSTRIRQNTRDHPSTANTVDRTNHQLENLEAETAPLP

Compound | Activity [1] | Ratio ED50 (Mus musculus) | inhibition [2] | Ratio Ki (Homo sapiens)
CN1CC[C@]23c4c5ccc(O)c4O[C@H]2CCC[C@@]3(O)[C@H]1C5 | Dose-dependent effect | <=1020 | Dose-dependent effect | –
CN1CC[C@]23c4c5ccc(O)c4O[C@H]2C(=O)CC[C@@]3(OCc2ccccc2)[C@H]1C5 | Dose-dependent effect | <=1020 | Dose-dependent effect | –
CO[C@@]12CCC(=O)[C@@H]3Oc4c(O)ccc5c4[C@@]31CCN(C)[C@@H]2C5 | Dose-dependent effect | <=1020 | Dose-dependent effect | –
CO[C@@]12CCC[C@]3(C)Oc4c(O)ccc5c4[C@@]31CCN(C)[C@@H]2C5 | – | <=1020 | – | –
CO[C@@]12CCC[C@@H]3Oc4c(O)ccc5c4[C@@]31CCN(C)[C@@H]2C5 | Dose-dependent effect | <=1020 | Dose-dependent effect | –
CN1CC[C@]23c4c5ccc(O)c4O[C@H]2CCC[C@@]3(OCc2ccccc2)[C@H]1C5 | Dose-dependent effect | <=1020 | Dose-dependent effect | 21
CO[C@@]12CCC(=O)[C@]3(C)Oc4c(O)ccc5c4[C@@]31CCN(C)[C@@H]2C5 | Dose-dependent effect | <=1020 | Dose-dependent effect | –
